Test results published in ChEMBL document CHEMBL3244414, “Structure-activity relationships among the O-acyl derivatives of leucomycin. Correlation of minimal inhibitory concentrations with binding to Escherichia coli ribosomes” (J Med Chem, 1977).
Converted amounts (≈) assume the structure as drawn.

Legend:
Staphylococcus aureus = test: Antimicrobial activity against Staphylococcus aureus ATCC 6538P by agar dilution method; type: functional; conditions: Staphylococcus aureus, ATCC 6538P; read-out: MIC
Summary of the method: (§1)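 Read-out is the minimal inhibitory concentration, found by agar dilution against the named strain.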

Bacillus spizizenii = test: Antimicrobial activity against Bacillus subtilis ATCC 6633 by agar dilution method; type: functional; conditions: Bacillus spizizenii, ATCC 6633; read-out: MIC; summary of the method: as §1
Klebsiella pneumoniae = test: Antimicrobial activity against Klebsiella pneumoniae ATCC 10031 by agar dilution method; type: functional; conditions: Klebsiella pneumoniae, ATCC 10031; read-out: MIC; summary of the method: as §1
[1] = target: Bacterial 70S ribosome (Bacteria) (UniProt P0A7V0+P60723+P0AG67+P0A7R5+P0A7R9+P0A7S3+P0A7S9+P0AG59+P0ADZ4+P0A7T3+P0AG63+P0A7T7+P0A7U3+P0A7U7+P68679+P0A7V3+P0A7V8+P0A7W1+P02358+P02359+P0A7W7+P0A7X3+P0A7J3+P0A7J7+P0AA10+P0ADY3+P02413+P0ADY7+P0AG44+P0C018+P0A7K6+P0A7L0+P0A7L3+P0AG48+P61175+P0ADZ0+P60624+P68919+P0A7L8+P0A7M2+P0A7M6+P60422+P0AG51+P0A7N1+P0A7M9+P0A7N4+P0A7N9+P0A7P5+P0A7Q1+Q2EEQ2+P0A7Q6+P60438+P62399+P0AG55+P0A7K2); test: (§2) Displacement of [14C]erythromycin from Escherichia coli ribosomes after 30 mins by scintillation spectrometer analysis
Summary of the method: (§3)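 NH4Cl-washed E. coli ribosomes with [14C]erythromycin A and varied competitor concentrations in 0.01 M Tris-HCl pH 7.2, 0.1 M KCl, 0.004 M MgCl2, 0.01 M NH4Cl. Incubated 30 min at 24 °C, stopped by dilution in cold Tris/KCl/MgCl2 buffer, membrane-filtered, washed three times, dried, scintillation counted. Reports the concentration giving 50% inhibition of binding.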

Bacterial 70S ribosome = test: as §2; summary of the method: as §3

| SMILES | MIC (Staphylococcus aureus) [mg/L] | MIC (Bacillus spizizenii) [mg/L] | MIC (Klebsiella pneumoniae) [mg/L] | pK50 [1] | IC50 (Bacterial 70S ribosome) [µM] |
| --- | --- | --- | --- | --- | --- |
| CCCC(=O)O[C@H]1[C@H](C)O[C@@H](O[C@H]2[C@H](N(C)C)[C@@H](OC(C)=O)[C@H](O[C@H]3[C@@H](CC=O)C[C@@H](C)[C@@H](OC(C)=O)/C=C/C=C/C[C@@H](C)OC(=O)C[C@@H](OC(C)=O)[C@@H]3OC)O[C@@H]2C)C[C@@]1(C)O | 1.6 (≈ 1.78 µM) | 1.6 (≈ 1.78 µM) | 100 (≈ 111 µM) | 4.5 | 33.1 |
| CCC(=O)O[C@H]1/C=C/C=C/C[C@@H](C)OC(=O)C[C@@H](O)[C@H](OC)[C@@H](O[C@@H]2O[C@H](C)[C@@H](O[C@H]3C[C@@](C)(O)[C@@H](O)[C@H](C)O3)[C@H](N(C)C)[C@H]2O)[C@@H](CC=O)C[C@H]1C | 6.3 (≈ 8.31 µM) | 3.1 (≈ 4.09 µM) | 100 (≈ 132 µM) | 5.4 | 4 |
| CCCC(=O)O[C@H]1[C@H](C)O[C@@H](O[C@H]2[C@H](N(C)C)[C@@H](OC(C)=O)[C@H](O[C@H]3[C@@H](CC=O)C[C@@H](C)[C@@H](OC(C)=O)/C=C/C=C/C[C@@H](C)OC(=O)C[C@@H](O)[C@@H]3OC)O[C@@H]2C)C[C@@]1(C)O | 1.6 (≈ 1.87 µM) | 0.8 (≈ 0.935 µM) | 100 (≈ 117 µM) | 4.6 | 23.4 |
| CCC(=O)O[C@H]1[C@H](C)O[C@@H](O[C@H]2[C@H](N(C)C)[C@@H](O)[C@H](O[C@H]3[C@@H](CC=O)C[C@@H](C)[C@@H](O)/C=C/C=C/C[C@@H](C)OC(=O)C[C@@H](OC(C)=O)[C@@H]3OC)O[C@@H]2C)C[C@@]1(C)O | 1.6 (≈ 2 µM) | 3.1 (≈ 3.88 µM) | 50 (≈ 62.5 µM) | 5.7 | 1.9 |
| CO[C@@H]1[C@@H](O[C@@H]2O[C@H](C)[C@@H](O[C@H]3C[C@@](C)(O)[C@@H](OC(=O)CC(C)C)[C@H](C)O3)[C@H](N(C)C)[C@H]2OC(C)=O)[C@@H](CC=O)C[C@@H](C)[C@@H](O)/C=C/C=C/C[C@@H](C)OC(=O)C[C@H]1OC(C)=O | 1.6 (≈ 1.84 µM) | 0.8 (≈ 0.919 µM) | 25 (≈ 28.7 µM) | 4.5 | 33.9 |
| CCCC(=O)O[C@H]1[C@H](C)O[C@@H](O[C@H]2[C@H](N(C)C)[C@@H](O)[C@H](O[C@H]3[C@@H](CC=O)C[C@@H](C)[C@@H](O)/C=C/C=C/C[C@@H](C)OC(=O)C[C@@H](O)[C@@H]3OC)O[C@@H]2C)C[C@@]1(C)O | 0.4 (≈ 0.518 µM) | 0.8 (≈ 1.04 µM) | 12.5 (≈ 16.2 µM) | 6 | 1.1 |
| CCCC(=O)O[C@H]1/C=C/C=C/C[C@@H](C)OC(=O)C[C@@H](O)[C@H](OC)[C@@H](O[C@@H]2O[C@H](C)[C@@H](O[C@H]3C[C@@](C)(O)[C@@H](OC(=O)CCC)[C@H](C)O3)[C@H](N(C)C)[C@H]2O)[C@@H](CC=O)C[C@H]1C | 1.6 (≈ 1.9 µM) | 1.6 (≈ 1.9 µM) | 50 (≈ 59.4 µM) | 6 | 0.9 |
| CCCC(=O)O[C@H]1[C@H](C)O[C@@H](O[C@H]2[C@H](N(C)C)[C@@H](O)[C@H](O[C@H]3[C@@H](CC=O)C[C@@H](C)[C@@H](OC(=O)CCl)/C=C/C=C/C[C@@H](C)OC(=O)C[C@@H](O)[C@@H]3OC)O[C@@H]2C)C[C@@]1(C)O | 1.6 (≈ 1.89 µM) | 0.4 (≈ 0.471 µM) | 25 (≈ 29.5 µM) | 6 | 0.9 |
| CCCC(=O)O[C@H]1[C@H](C)O[C@@H](O[C@H]2[C@H](N(C)C)[C@@H](O)[C@H](O[C@H]3[C@@H](CC=O)C[C@@H](C)[C@@H](OC(=O)CC)/C=C/C=C/C[C@@H](C)OC(=O)C[C@@H](O)[C@@H]3OC)O[C@@H]2C)C[C@@]1(C)O | 1.6 (≈ 1.93 µM) | 0.8 (≈ 0.966 µM) | 50 (≈ 60.4 µM) | 5.8 | 1.7 |
| CO[C@H]1C(O)CC(=O)O[C@H](C)C/C=C/C=C/[C@H](OC(C)=O)[C@H](C)C[C@H](CC=O)[C@@H]1O[C@@H]1O[C@H](C)[C@@H](O[C@H]2C[C@@](C)(O)[C@@H](O)[C@H](C)O2)[C@H](N(C)C)[C@H]1O (single isomer, unassigned) | 6.3 (≈ 8.47 µM) | 3.1 (≈ 4.17 µM) | 100 (≈ 134 µM) | 5.6 | 2.8 |
| CCCC(=O)O[C@H]1[C@H](C)O[C@@H](O[C@H]2[C@H](N(C)C)[C@@H](O)[C@H](O[C@H]3[C@@H](CC=O)C[C@@H](C)[C@@H](O)/C=C/C=C/C[C@@H](C)OC(=O)C[C@@H](OC(C)=O)[C@@H]3OC)O[C@@H]2C)C[C@@]1(C)O | 0.8 (≈ 0.983 µM) | 1.6 (≈ 1.97 µM) | 50 (≈ 61.4 µM) | 5.9 | 1.2 |
| CO[C@@H]1[C@@H](O[C@@H]2O[C@H](C)[C@@H](O[C@H]3C[C@@](C)(O)[C@@H](OC(=O)CC(C)C)[C@H](C)O3)[C@H](N(C)C)[C@H]2O)[C@@H](CC=O)C[C@@H](C)[C@@H](O)/C=C/C=C/C[C@@H](C)OC(=O)C[C@H]1OC(C)=O [JOSAMYCIN] | 1.6 (≈ 1.93 µM) | 0.4 (≈ 0.483 µM) | 25 (≈ 30.2 µM) | 5.9 | 1.2 |
| CCCC(=O)O[C@H]1[C@H](C)O[C@@H](O[C@H]2[C@H](N(C)C)[C@@H](O)[C@H](O[C@H]3[C@@H](CC=O)C[C@@H](C)[C@@H](OC(C)=O)/C=C/C=C/C[C@@H](C)OC(=O)C[C@@H](O)[C@@H]3OC)O[C@@H]2C)C[C@@]1(C)O | 1.6 (≈ 1.97 µM) | 0.4 (≈ 0.491 µM) | 25 (≈ 30.7 µM) | 6.1 | 0.9 |
| CO[C@@H]1[C@@H](O[C@@H]2O[C@H](C)[C@@H](O[C@H]3C[C@@](C)(O)[C@@H](OC(=O)CC(C)C)[C@H](C)O3)[C@H](N(C)C)[C@H]2O)[C@@H](CC=O)C[C@@H](C)[C@@H](OC(=O)C(C)C)/C=C/C=C/C[C@@H](C)OC(=O)C[C@H]1OC(C)=O | 3.1 (≈ 3.45 µM) | 0.8 (≈ 0.891 µM) | 100 (≈ 111 µM) | 5.7 | 2 |
